The record followed here is ChEMBL document CHEMBL4390656, “Shooting three inflammatory targets with a single bullet: Novel multi-targeting anti-inflammatory glitazones” (Eur J Med Chem, 2019).

As usually defined, the IC50 is the concentration that inhibits the measured activity by half. One may read the inhibition in vivo as the drop in the measured response relative to a control, in per cent.

In experiment [1] the target is T1, Peroxisome proliferator-activated receptor gamma (Homo sapiens) (UniProt P37231).
T1 sequence (whole entry): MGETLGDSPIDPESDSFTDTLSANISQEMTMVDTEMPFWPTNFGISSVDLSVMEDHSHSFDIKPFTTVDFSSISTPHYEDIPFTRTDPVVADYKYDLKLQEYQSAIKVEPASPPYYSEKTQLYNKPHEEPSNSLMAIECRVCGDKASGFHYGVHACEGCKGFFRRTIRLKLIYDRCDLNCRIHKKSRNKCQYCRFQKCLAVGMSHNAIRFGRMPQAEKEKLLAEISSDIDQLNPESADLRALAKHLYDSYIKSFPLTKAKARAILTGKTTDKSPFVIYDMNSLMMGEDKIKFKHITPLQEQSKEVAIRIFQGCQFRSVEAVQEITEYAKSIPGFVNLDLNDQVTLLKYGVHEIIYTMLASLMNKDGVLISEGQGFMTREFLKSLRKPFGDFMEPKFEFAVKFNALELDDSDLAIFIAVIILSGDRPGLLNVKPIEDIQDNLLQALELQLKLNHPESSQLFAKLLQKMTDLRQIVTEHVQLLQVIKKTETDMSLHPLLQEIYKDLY
Nature of the experiment: Transactivation of GAL4 DBD-fused human PPARgamma LBD expressed in HEK293 cells at 10 uM after 24 hrs by luciferase reporter gene assay relative to pioglitazone. It counts as cell-based. The method, boiled down: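 HEK293(T) cells transiently co-transfected with a Gal4 DBD–human PPARγ LBD hybrid and a Gal4 UAS-driven Renilla luciferase reporter. […] Luciferase activity normalized to Renilla and expressed as fold induction over vehicle; triplicates, repeated at least three times.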
Background: In a reporter assay the amount or activity of a reporter protein is the signal.

A short description of experiment [2]: Inhibition of soya bean 15-LOX by colorimetric lipoxygenase inhibitor screening assay kit method. Also on record: species or system Glycine max. The essentials:
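Soybean 15-LOX activity measured with a colorimetric lipoxygenase inhibitor screening kit per the kit instructions.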

Experiment [3] relates to THP-1. Nature of the experiment: Inhibition of PMA-induced human THP1 monocytes differentiation in to macrophages assessed as macrophage metabolic activity preincubated for 6 hrs before PMA stimulation.
Experiment [4] is filed under the species Rattus norvegicus. The experiment can be described thus: Antidiabetic activity in Wistar rat hemi-diaphragm at 2 mg assessed as increase in glucose uptake in absence of insulin by GOD/POD enzymatic method. It counts as functional, tissue-based. The essentials: (§1)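 Wistar rats (150-250 g), fasted overnight, euthanized under ether; diaphragms removed and halved, each half weighed. Glucose in the working solution measured before and after incubation, and uptake taken as initial minus final content at 2 mg drug; expressed as mg/dl/45 min, mean ± SEM.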

Experiment [5] is filed under the species Rattus norvegicus. Nature of the experiment: Antidiabetic activity in Wistar rat hemi-diaphragm at 2 mg assessed as increase in insulin-induced glucose uptake by GOD/POD enzymatic method. Format: functional, tissue-based. The essentials: as §1
Experiment [6] addresses T2, Prostaglandin G/H synthase 1 (Ovis aries, UniProt P05979).
T2 sequence (P05979 whole entry): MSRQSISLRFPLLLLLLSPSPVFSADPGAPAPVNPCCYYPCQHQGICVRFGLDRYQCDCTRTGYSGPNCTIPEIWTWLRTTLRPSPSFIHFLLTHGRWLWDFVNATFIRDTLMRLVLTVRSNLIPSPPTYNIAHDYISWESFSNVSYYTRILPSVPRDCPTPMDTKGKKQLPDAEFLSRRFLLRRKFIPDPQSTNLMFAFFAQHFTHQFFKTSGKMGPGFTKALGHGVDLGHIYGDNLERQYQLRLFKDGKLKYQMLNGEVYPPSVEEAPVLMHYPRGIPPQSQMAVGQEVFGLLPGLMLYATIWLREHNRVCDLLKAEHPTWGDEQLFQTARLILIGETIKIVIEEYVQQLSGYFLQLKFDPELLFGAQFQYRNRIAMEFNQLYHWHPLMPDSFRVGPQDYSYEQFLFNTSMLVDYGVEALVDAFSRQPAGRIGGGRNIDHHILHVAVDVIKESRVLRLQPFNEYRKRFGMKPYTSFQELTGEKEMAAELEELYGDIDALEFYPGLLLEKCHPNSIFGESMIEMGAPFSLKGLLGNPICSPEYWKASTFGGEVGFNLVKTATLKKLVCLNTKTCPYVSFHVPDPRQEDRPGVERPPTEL
The experiment can be described thus: Inhibition of ovine COX1 catalytic activity using arachidonic acid as substrate pre-incubated for 10 mins followed by substrate addition and measured after 2 mins by ELISA method. On the technique in general: An ELISA detects its analyte on a solid surface through an enzyme-linked reagent.

Experiment [7] deals with Rattus norvegicus. Nature of the experiment: Antiinflammatory activity in rat acute inflammation model assessed as inhibition of formalin-induced paw edema at 5 mg/kg, po measured after 4 hrs relative to control. It counts as functional. The essentials:
(§2)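 Adult female albino rats, 150-250 g, acclimatized 1 week. Compounds given orally at 5 mg/kg body weight; percentage edema inhibition measured after 4 h. Celecoxib and diclofenac sodium served as positive controls.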

In experiment [8] the test system is Rattus norvegicus. Nature of the experiment: Antiinflammatory activity in rat acute inflammation model assessed as inhibition of formalin-induced paw edema at 5 mg/kg, po measured after 4 hrs relative to celecoxib. Format: functional. The method, boiled down: as §2
Experiment [9] concerns THP-1. The experiment can be described thus: Inhibition of PMA-induced human THP1 monocytes differentiation in to macrophages assessed as macrophage metabolic activity up to 300 uM preincubated for 6 hrs before PMA stimulation. Format: functional, cell-based. The essentials:
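THP-1 cells grown in RPMI-1640 with 10% FBS and seeded at 2×10^5 cells/ml. Drug concentrations applied for 6 h before differentiation with PMA 25 ng/ml for 24 h; wells washed 3x with PBS. Attached cells quantified by MTS viability readout, with a no-PMA blank, normalized to DMSO-pretreated PMA cells. Viability at each drug concentration checked separately over 30 h.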

Structures are written as SMILES. Activity calls are given as the source filed them. The rule behind the calls is not given here.

Regarding `O=C1NC(=O)/C(=C/c2ccc(OCc3cn(Cc4ccc(Br)cc4)nn3)cc2)S1`, in experiment [1], the Activity lay in the range of 25 to 45%. Same read-out and setting: the same measure for `O=C1NC(=O)/C(=C/c2ccc(OCc3cn(-c4ccc(Br)cc4)nn3)cc2)S1`: 25 to 45%. In the case of `CC(Cc1ccc(O)c(O)c1)C(C)Cc1ccc(O)c(O)c1` (centres undefined) [NORDIHYDROGUAIARETIC ACID], in experiment [2], the IC50 was found to be 10.2 µM. Still for that read-out and setting: the same measure for `O=c1c(O)c(-c2ccc(O)c(O)c2)oc2cc(O)cc(O)c12` [QUERCETIN]: 3.27 µM. In experiment [1], `C#CCOc1ccc(/C=C2\SC(=S)NC2=O)cc1` yielded an Activity of 25 to 45%. `O=C(O)Cc1ccccc1Nc1c(Cl)cccc1Cl` [DICLOFENAC]: the IC50 with THP-1 [3] amounted to 143 µM. Take `O=C1NC(=S)S/C1=C\c1ccc(OCc2cn(CC(=O)c3ccc(Br)cc3)nn2)cc1`: the result in the experiment filed under Rattus norvegicus [4] and in the experiment listed under Rattus norvegicus [5] was Active. Moreover, the IC50 in experiment [2] amounted to 4.34 µM; in experiment [6], 14.9 µM. For the molecule `COc1ccc(-n2cc(COc3ccc(/C=C4\SC(=O)NC4=O)cc3)nn2)cc1`, in [1], the Activity is 25 to 45%.

`O=C1NC(=S)S/C1=C\c1ccc(OCc2cn(CC(=O)c3ccc(Cl)cc3)nn2)cc1`: the 50% inhibitory concentration (IC50) in [2] was 4.22 µM; in experiment [6], 12.4 µM. Take `Cc1ccc(-c2cc(C(F)(F)F)nn2-c2ccc(S(N)(=O)=O)cc2)cc1` [CELECOXIB]: the inhibition in vivo at 5 mg/kg with Rattus norvegicus [7] came to 36.8%. As for `O=C1NC(=O)/C(=C/c2ccc(OCc3cn(CC(=O)c4ccc(Cl)cc4)nn3)cc2)S1`, it took 10.9 µM to reach half-maximal inhibition in experiment [6] (IC50). As for `O=C(O)Cc1ccccc1Nc1c(Cl)cccc1Cl` [DICLOFENAC SODIUM], the results for the inhibition in vivo at 5 mg/kg in the experiment with Rattus norvegicus [8] and in the experiment on Rattus norvegicus [7] were 205% and 52.1%, respectively. `CCc1ccc(CCOc2ccc(CC3SC(=O)NC3=O)cc2)nc1` (centres undefined): the outcome in the experiment listed under Rattus norvegicus [4] and in the experiment listed under Rattus norvegicus [5] was Active. For the same molecule, the inhibition entry in the experiment on THP-1 [9] was “inactive”.

On to `O=C1NC(=O)/C(=C/c2ccc(OCc3cn(CC(=O)c4ccc(Br)cc4)nn3)cc2)S1`, for which the result in the experiment listed under Rattus norvegicus [4] and in the experiment filed under Rattus norvegicus [5] was Active. Moreover, the half-maximal inhibitory concentration (IC50) was 4.97 µM in experiment [2] and 13.6 µM in [6].
